From ChEMBL document CHEMBL1156525, “A small-molecule therapeutic lead for Huntington's disease: preclinical pharmacology and efficacy of C2-8 in the R6/2 transgenic mouse” (Proc Natl Acad Sci U S A, 2007)
Calls of active or inactive are those of the source. No cut-off for these calls is given here.

What was measured:
Adenosine receptor A3 = biological target: T1, Adenosine receptor A3 (Homo sapiens, UniProt P0DMS8); assay: Inhibition of adenosine A3 receptor
T1 sequence (P0DMS8 whole entry): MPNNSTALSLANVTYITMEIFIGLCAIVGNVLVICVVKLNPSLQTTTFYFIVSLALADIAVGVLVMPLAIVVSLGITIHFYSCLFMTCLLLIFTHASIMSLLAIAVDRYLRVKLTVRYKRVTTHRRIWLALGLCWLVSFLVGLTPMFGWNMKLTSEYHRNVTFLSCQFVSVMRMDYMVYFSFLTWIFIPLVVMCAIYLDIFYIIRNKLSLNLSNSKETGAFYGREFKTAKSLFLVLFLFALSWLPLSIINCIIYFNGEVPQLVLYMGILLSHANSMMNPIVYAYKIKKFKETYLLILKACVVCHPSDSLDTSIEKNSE
Summary of the method: (§1)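 Screened against a panel of 60 receptors, ion channels and transporters expressed in mammalian brain. Receptor-binding profile reported as IC50.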

[1] = Lipophilicity, log P of the compound; assay type: physicochemical; settings: octanol/water
[2] = Drug level in mouse cerebral cortex at 50 mg/kg, po administered for 5 days after 5 hrs; assay type: ADME, organism-based; design: dose 50 mg/kg, route oral; settings: read-out: Drug uptake
Summary of the method: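 Wild-type mice (n = 5) given 50 mg/kg by oral gavage as a suspension for 5 days. Killed 5 h after the last dose. Cortex (20–30 mg) sonicated in acetonitrile/0.4% acetic acid at −10°C, centrifuged, and the supernatant dried and reconstituted in mobile phase. Analysed by LC electrochemical array against a 0.8 μg/ml standard.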

[3] = Plasma half life in po dosed mouse; assay type: ADME, organism-based
Summary of the method: (§2)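 Wild-type mice given single oral doses of 5, 10, 25 or 50 mg/kg. Plasma and brain sampled at 1, 4 and 8 h after dosing, and also at 16 and 24 h. Drug measured by HPLC/MS. n = 5; SD. Half-lives derived from the concentration–time course.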

[4] = Half life in po dosed mouse brain; assay type: ADME, organism-based; summary of the method: as §2
Brain = assay: Drug concentration in mouse brain at 10 mg/kg, po after 16 hrs; assay type: ADME, organism-based; design: dose 10 mg/kg, route oral; settings: in vivo; summary of the method: as §2
Plasma = assay: Drug concentration in mouse plasma at 25 mg/kg, po after 24 hrs; assay type: ADME, organism-based; design: dose 25 mg/kg, route oral; settings: in vivo; summary of the method: as §2
Mus musculus [5] = assay: Toxicity in R6/2 mouse assessed as effect on body weight at 50 mg/kg/12 hrs for 4 weeks; assay type: organism-based; settings: in vivo
Summary of the method: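 Chronic tolerability study in adult R6/2 mice, n = 10 per group, dosed with 50, 100 or 200 mg/kg/12 h for 4 weeks by oral gavage. Body weight recorded weekly at the same time of day.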

Mus musculus [6] = assay: Toxicity in R6/2 mouse assessed as effect on body weight at 100 mg/kg/12 hrs for 4 weeks; assay type: organism-based; settings: in vivo
Summary of the method: (§3)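 Chronic tolerability study in adult female R6/2 mice (back-crossed onto C57BL/6 × CBA F1), n = 10 per group. Oral gavage twice daily at 50, 100 or 200 mg/kg/12 h for 4 weeks, given as a suspension made fresh daily. Body weight was recorded weekly at the same time of day.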

Mus musculus [7] = assay: Toxicity in R6/2 mouse assessed as body weight at 200 mg/kg/12 hrs for 4 weeks; assay type: organism-based; settings: in vivo; summary of the method: as §3
Mus musculus [8] = assay: Toxicity in R6/2 mouse assessed as survival at 100 mg/kg/12 hrs for 4 weeks; assay type: organism-based; settings: in vivo
Mus musculus [9] = assay: Toxicity in R6/2 mouse assessed as survival at 200 mg/kg/12 hrs for 4 weeks; assay type: organism-based; settings: in vivo
[10] = biological target: Sodium-dependent dopamine transporter (Homo sapiens, UniProt Q01959); assay: Inhibition of DAT; summary of the method: as §1
Mus musculus [11] = species on record: Mus musculus; assay: Reduction of decrease in motor dysfunction in R6/2 mouse assessed as increase in latency to fall at 8 weeks of age by rotarod test; assay type: functional; design: scale not given: the % may be the effect or the level left
Summary of the method: (§4)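 R6/2 mice dosed orally at 0, 100 or 200 mg/kg/12 h from 24 days of age until death. Rotarod latency to fall tested at 5, 8 and 11 weeks of age. n = 15; geometric mean ± 95% CI; mixed-model analysis.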

Mus musculus [12] = species on record: Mus musculus; assay: Reduction of decrease in motor dysfunction in R6/2 mouse assessed as increase in latency to fall at 11 weeks of age by rotarod test; assay type: functional; design: scale not given: the % may be the effect or the level left; summary of the method: as §4
Mus musculus [13] = assay: Reduction of decrease in motor dysfunction in R6/2 mouse assessed as improvement in wire-hang endurance at 100 mg/kg/12 hrs after 12.5 weeks; assay type: functional, organism-based
Summary of the method: (§5)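 Female R6/2 mice dosed by oral gavage at 0, 100 or 200 mg/kg/12 h from 24 days of age. Wire-hang endurance tested at 9.5 and 12.5 weeks: mouse placed on horizontal wire mesh, mesh gently inverted, and time hanging recorded. Three trials per day on three consecutive days, averaged. n = 15; geometric mean ± 95% CI; mixed-model analysis.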

Mus musculus [14] = species on record: Mus musculus; assay: Reduction of decrease in motor dysfunction in R6/2 mouse assessed as improvement in wire-hang endurance after 9.5 weeks; assay type: organism-based; settings: in vivo, 1596 h; summary of the method: as §5
Mus musculus [15] = assay: Decrease in neuronal atrophy in R6/2 mouse assessed as striatal neuronal cell body volume at 200 mg/kg relative to control; assay type: functional; design: scale not given: the % may be the effect or the level left
Summary of the method: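 Female R6/2 mice given oral gavage twice daily from 3 weeks of age until death or kill. Perfused at 90 days with 2% paraformaldehyde. Every eighth 50 μm thionin-stained section used; striatal neuronal cell body volume estimated stereologically by the nucleator method. n = 10; mean ± SEM; ANOVA versus placebo-treated R6/2 mice.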

Mus musculus [16] = assay: Decrease in striatal nuclear aggregate volume in R6/2 mouse at 200 mg/kg by nucleator method; assay type: functional; design: scale not given: the % may be the effect or the level left
Summary of the method: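 R6/2 mice dosed orally twice daily from 3 weeks of age, perfusion-fixed at 90 days. Floating forebrain sections at the anterior commissure crossing were stained with EM48 (1:2,000) for 2 days, then biotinylated secondary antibody and ABC development. Intranuclear aggregate volume in the striatum measured by the nucleator method. Compared with vehicle-treated R6/2 mice.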

[17] = Inhibition of opioid receptor; summary of the method: as §1
PC-12 = assay: Inhibition of polyQ aggregation in rat PC12 cells; assay type: functional, cell-based

Chain of Sodium-dependent dopamine transporter (Q01959 whole entry): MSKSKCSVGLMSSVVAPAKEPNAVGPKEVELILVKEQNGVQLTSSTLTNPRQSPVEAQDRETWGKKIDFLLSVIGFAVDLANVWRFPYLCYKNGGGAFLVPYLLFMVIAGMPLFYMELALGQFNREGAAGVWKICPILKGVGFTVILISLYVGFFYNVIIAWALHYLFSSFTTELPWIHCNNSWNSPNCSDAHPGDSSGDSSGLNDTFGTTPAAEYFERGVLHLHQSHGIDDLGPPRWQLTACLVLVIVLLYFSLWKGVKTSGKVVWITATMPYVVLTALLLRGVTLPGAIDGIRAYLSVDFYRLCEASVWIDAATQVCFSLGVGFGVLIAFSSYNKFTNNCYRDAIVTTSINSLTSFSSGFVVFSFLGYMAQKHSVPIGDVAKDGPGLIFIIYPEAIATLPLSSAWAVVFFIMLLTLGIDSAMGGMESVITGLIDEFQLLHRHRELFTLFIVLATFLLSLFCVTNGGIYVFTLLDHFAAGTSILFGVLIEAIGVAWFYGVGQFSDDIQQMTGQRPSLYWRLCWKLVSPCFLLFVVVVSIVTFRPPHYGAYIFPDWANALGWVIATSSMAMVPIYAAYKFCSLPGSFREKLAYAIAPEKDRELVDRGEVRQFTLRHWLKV

For `O=C(Nc1ccc(Br)cc1)c1cccc(S(=O)(=O)Nc2ccc(Br)cc2)c1`, the IC50 (Adenosine receptor A3) was 5760 nM, the logP [1] was 5.2 and the concentration at 5 h [2] was 25 µM. For the same compound, the half-life [3] was 1.5 h, the half-life [4] was 1.6 h and the Drug uptake (Brain) was less than 15 pmol/g. For the same compound, the Cp (Plasma) was less than 3 pmol/g, the Activity (Mus musculus [5]) was “Non-toxic” and the Activity (Mus musculus [6]) was “Non-toxic”. The Activity (Mus musculus [7]) was “Non-toxic”, the Activity (Mus musculus [8]) was “Non-toxic” and the Activity (Mus musculus [9]) was “Non-toxic”. The IC50 [10] was 1700 nM, the Activity (Mus musculus [11]) was 37% and the Activity (Mus musculus [12]) was 43%. For the same compound, the Activity (Mus musculus [13]) was “Active”, the Activity (Mus musculus [14]) was “Active” and the Activity (Mus musculus [15]) was 20%. It also gave an Activity (Mus musculus [16]) of 35%, an IC50 [17] of 2790 nM and an IC50 (PC-12) of 50 nM.
